# Results published in PubChem BioAssay.
# Activity calls are given as the source filed them.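 Rule for the calls, unless noted: active = viability at or under a set limit in both replicates, limit being median viability minus 3 SD (cut at about 48% in these data, passing the limit was not always enough); inconclusive = at or under the limit in just one replicate; inactive = at or above the limit in both replicates.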
# Columns and labels:
# [1] = SK-BR-3 cell growth inhibitors, pilot screen, 24 h, human (AID 572;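 active = viability at or below 10% of carrier control in both of two separate runs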;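 note: compound exposure lasted between 18 and 24 h rather than exactly 24 h; 100% = carrier-treated control wells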); details: SK-BR-3 viability, CellTiter-Glo luminescence, at 10 µM, stronger effect = lower value
# [2] = HUVEC growth inhibition – cell-based, human, primary screen (AID 575;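 active = viability at or below 30% in both replicate assays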;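 note: 100% = median of untreated cell wells with 0.1% DMSO on each plate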); details: HUVEC proliferation, CellTiter-Glo luminescence, 72 h; at 10 µM; stronger effect = lower value
# Procedure, shortened: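 material = primary HUVEC, no more than 12 passages | input = 1250 cells per well | controls = vehicle and MePR control wells | measured by = CTG luminescence | times = 72 h compound incubation | format = collagen-coated 384-well format | read-out = % viability vs DMSO wells | doses = single 10 µM dose, 0.1% DMSO, from 5x medium stock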
# [3] = growth inhibitors of H69AR lung tumor, primary screen, human, duplicate replicates (AID 580); details: H69AR lung tumor cells viability, ATP luminescence, 72 h; at 10 µM; stronger effect = lower value;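 note: 100% = mean luminescence of untreated wells and 0% = no signal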
# [4] = reversal of MRP1-mediated doxorubicin resistance, pilot screen, H69AR cells, doxorubicin co-treatment (AID 601;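 active = viability loss from added drug above about 55%, and viability with drug at most 40%, in both replicates, limit read from the data, passing the limit was not always enough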); details: CellTiter-Glo, 72 h, at 10 µM; for differential viability (reversal): stronger effect = higher value
# [5] = 384-well plate pilot, post-Golgi transport modulator project, inhibition of yeast transport mutant growth (AID 636; in the data active = inhibition above about 31%); details: absorbance 615 nm, about 18 h, stronger effect = higher value
# [6] = growth suppression of yeast trafficking mutant, preliminary HTS, modulators of trafficking downstream of Golgi apparatus project, 1536-format plate, OD 615 nm (AID 637; in the data active = inhibition above about 30%); details: yeast transport mutant growth, absorbance 615 nm, 18 h; stronger effect = higher value
# [7] = H69AR cells + 2 uM doxorubicin, measured here: viability with 2 uM doxorubicin, stronger effect = lower value
# [8] = H69AR cells, compound alone cytotoxicity
Structure (SMILES),viability [1],viability [2],viability [3],differential viability (reversal) ([4]; H69AR cells + 2 uM doxorubicin),"viability [4, 7] [%]","viability [4, 8] [%]",inhibition [5],inhibition [6]
CCOc1nc(OCC)nc(N2CCC(C)CC2)n1,91% (inactive),108% (inactive),84.9% (inactive),-10.5% (inactive),95.4,84.9,-5% (inactive),31.4% (active)
O=C(CSc1nc2ccccc2c(=O)n1Cc1ccco1)NCc1ccccc1,72% (inactive),82.6% (inactive),89.4% (inactive),3.12% (inactive),86.3,89.4,-8.63% (inactive),0.73% (inactive)
COc1ccccc1N1CCN(C(=O)CN(Cc2ccc(Cl)cc2)S(C)(=O)=O)CC1,91% (inactive),88.7% (inactive),99.8% (inactive),4.09% (inactive),95.7,99.8,-5.45% (inactive),-0.49% (inactive)
CCCc1nc(NCc2ccncc2)c2nnn(Cc3ccccc3F)c2n1,99% (inactive),107% (inactive),54.5% (inactive),8.61% (inactive),45.9,54.5,-1.37% (inactive),-3.39% (inactive)
O=C(O)C(c1ccccc1)N1CCCC1 (stereo not drawn),106% (inactive),102% (inactive),95.9% (inactive),16.4% (inactive),79.5,95.9,-5.6% (inactive),-3.64% (inactive)
CC(C)Cc1ccc(C(C)C(=O)O)cc1 (stereo not drawn),99% (inactive),84.3% (inactive),97.8% (inactive),5.44% (inactive),92.3,97.8,-1.95% (inactive),7.17% (inactive)
O=C1NC(=O)C(c2ccccc2)(c2ccccc2)N1,111% (inactive),75.6% (inactive),98% (inactive),7.3% (inactive),90.7,98,2.86% (inactive),-1% (inactive)
CCCC(=O)Nc1nnc(CC(=O)N2CCCC2)s1,90% (inactive),113% (inactive),96.9% (inactive),7.37% (inactive),89.5,96.9,-9.73% (inactive),-5.27% (inactive)
O=C(CSCc1cccs1)N1CCCC1,115% (inactive),93.6% (inactive),104% (inactive),13.8% (inactive),90.6,104,-0.91% (inactive),5.41% (inactive)
CCOC(=O)CNC(=O)CSc1nnnn1-c1cc(C)ccc1C,105% (inactive),105% (inactive),110% (inactive),12.1% (inactive),98.1,110,-2.08% (inactive),-1.48% (inactive)
Cc1ccc(Cn2nnnc2CN2CCC(O)(c3ccccc3F)CC2)cc1,62% (inactive),92.6% (inactive),83.1% (inactive),-2.32% (inactive),85.4,83.1,-8.36% (inactive),-0.65% (inactive)
Cc1cc(C)nc(SCc2nnc(SCC(=O)Nc3ncc(C)s3)n2Cc2ccco2)n1,91% (inactive),97.1% (inactive),90.4% (inactive),7.87% (inactive),82.6,90.4,-7.87% (inactive),-5.09% (inactive)
C=COCCNC(=O)Nc1ccc(Cl)c(Cl)c1,91% (inactive),101% (inactive),91.1% (inactive),-3.01% (inactive),94.1,91.1,2.16% (inactive),-1.09% (inactive)
CCOC(=O)C1CCN(C(=O)Nc2ccc3nc(C)c(C)nc3c2)CC1,101% (inactive),109% (inactive),95.5% (inactive),15.9% (inactive),79.6,95.5,-3.87% (inactive),-1.09% (inactive)
COC(=O)Nc1sccc1C(=O)Nc1sccc1C(=O)OC,62% (inactive),88.5% (inactive),52.2% (inactive),-13.8% (inactive),66,52.2,2.47% (inactive),-2.36% (inactive)
c1ccc(-c2cc(CSc3nc4ccccc4[nH]3)on2)cc1,94% (inactive),91.8% (inactive),102% (inactive),15.5% (inactive),86.5,102,-6.13% (inactive),3.09% (inactive)
c1ccc(Cn2nnnc2CN2CCCC2)cc1,112% (inactive),101% (inactive),99.4% (inactive),2.88% (inactive),96.5,99.4,-6.3% (inactive),0.48% (inactive)
Cc1nnc(NC(=O)C2CCCO2)s1 (stereo not drawn),90% (inactive),105% (inactive),96.4% (inactive),-10.5% (inactive),107,96.4,-2.47% (inactive),-0.91% (inactive)

Structure (SMILES),viability [1],viability [2],viability [3],differential viability (reversal) ([4]; H69AR cells + 2 uM doxorubicin),"viability [4, 7] [%]","viability [4, 8] [%]",inhibition [5],inhibition [6]
Cc1ccc(F)cc1NC(=O)c1cccc2nccnc12,91.5% (inactive),76.5% (inactive),91.1% (inactive),6.75% (inactive),84.3,91.1,-1.2% (inactive),0.48% (inactive)
Fc1cccc(Cl)c1Cn1nnc2c(NCc3ccccn3)ncnc21,76% (inactive),92.9% (inactive),105% (inactive),14.2% (inactive),91.1,105,-4.66% (inactive),-4.84% (inactive)
CCOC(=O)c1sc(NC(=O)CSc2nnc(-c3ccc(OC)cc3)n2CCOC)nc1C,99% (inactive),97.2% (inactive),101% (inactive),21.8% (inactive),79.6,101,-4.94% (inactive),1.31% (inactive)
COc1ccc(/C=N/n2c(SC)nnc2-c2ccccc2)cc1C,116% (inactive),75.5% (inactive),20.7% (active),-58.1% (inactive),78.8,20.7,0.93% (inactive),9.27% (inactive)
Cc1[nH]c(C(=O)N2CCCCC2)c(C)c1C(=O)NC1CCCCC1,88% (inactive),92.4% (inactive),103% (inactive),18.4% (inactive),84.4,103,1.43% (inactive),0.66% (inactive)
Cc1ccc(Cn2c(SCC(N)=O)nc3c2c(=O)n(C)c(=O)n3C)cc1,106% (inactive),86.9% (inactive),86.4% (inactive),3.46% (inactive),82.9,86.4,-2.4% (inactive),-6.55% (inactive)
CCc1ccccc1NC(=O)C(CC)Sc1nc2cc3c(cc2c(=O)n1Cc1ccco1)OCO3 (stereo not drawn),95.5% (inactive),62.6% (inactive),28.3% (active),13.2% (inactive),15.1,28.3,-3.47% (inactive),2.74% (inactive)
COc1nc(OC)nc(N2CCC(C(=O)NCc3cccs3)CC2)n1,93% (inactive),101% (inactive),91.9% (inactive),-1.4% (inactive),93.3,91.9,-5.32% (inactive),-9.51% (inactive)
O=C(O)CSc1ncn[nH]1,87% (inactive),102% (inactive),109% (inactive),0.37% (inactive),108,109,-6.58% (inactive),6.73% (inactive)
Nc1nnc(SCc2cc3c(cc2Cl)OCO3)s1,118% (inactive),94.4% (inactive),99.7% (inactive),14.4% (inactive),85.2,99.7,-2.47% (inactive),-1.13% (inactive)
Cc1occc1C(=O)Nc1ccc(S(=O)(=O)N2CCN(C)CC2)cc1,71% (inactive),89.2% (inactive),90.4% (inactive),5.85% (inactive),84.5,90.4,-3.01% (inactive),1.82% (inactive)
CCOc1cccc(C(=O)N(Cc2ccco2)C2CCS(=O)(=O)C2)c1 (stereo not drawn),96% (inactive),109% (inactive),97.6% (inactive),8.11% (inactive),89.5,97.6,-5.95% (inactive),-1.09% (inactive)
O=C1CCC(C(=O)N(Cc2ccco2)C2(C(=O)NC3CCCC3)CCCCC2)N1 (stereo not drawn),94% (inactive),106% (inactive),87.7% (inactive),-8.42% (inactive),96.1,87.7,-7.81% (inactive),-1.09% (inactive)
O=C(NCCO)c1cc2ccccc2cc1O,104% (inactive),110% (inactive),97% (inactive),-17.9% (inactive),115,97,-3.25% (inactive),4.43% (inactive)
O=C(c1ccco1)N1CCN(CCCCN2C(=O)c3ccccc3C2=O)CC1,102% (inactive),90.5% (inactive),79.9% (inactive),-12.3% (inactive),92.2,79.9,-1.04% (inactive),0.32% (inactive)
O=C(C1=C(O)C(=O)N(c2ncccn2)C1c1cccc(Cl)c1)c1ccco1 (stereo not drawn),119% (inactive),93% (inactive),89.2% (inactive),-3.12% (inactive),92.4,89.2,2.33% (inactive),1.29% (inactive)
COc1ccc(OCCN2C(=O)NC(C)(c3ccc(C)cc3)C2=O)cc1 (stereo not drawn),119% (inactive),101% (inactive),91.1% (inactive),-3.77% (inactive),94.9,91.1,3.15% (inactive),-4.03% (inactive)
O=C(CSc1nnc(-c2ccco2)n1CC1CCCO1)NC1CCCC1 (stereo not drawn),116% (inactive),94.6% (inactive),94.3% (inactive),7.47% (inactive),86.8,94.3,-2% (inactive),-5.27% (inactive)
